# In the library only some 1.5% were active in any assay of this set; here they are far more common.
# ABCG2 inh: inhibitors of human ABCG2 transporter, ABCB1 counter-screen. inhibition, % at 6.6 µM. actives 0.1% (n = 190,000). IgMXP3 cells, JC-1 efflux, flow cytometry. Q9UNQ0;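 active = inhibition above 80%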;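 also: 0% = DMSO and 100% = nicardipine control wells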
#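 Assay system – ABCG2 IgMXP3 and barcoded ABCB1 CCRF-Adr cell mix · Input – 3 million cells/mL in well · Reagent – JC-1 fluorescent substrate · Compound – single test compound dose, 6.6 µM final · Timing – 10 min exposure at 25 °C with rotation, no wash · Detection – flow cytometry of retained JC-1 fluorescence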
# RBBP9 inhibitor: inhibitors of human serine hydrolase RBBP9; recombinant RBBP9, FP-Rh probe fluorescence polarization; actives 0.2% (n = 220,000); inhibition, % at 7.94 µM;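 active = inhibition above the campaign mean of all tested compounds plus 3 SD, cut at about 14% in these data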;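 also: plate controls were DMSO wells with RBBP9 for no effect and wells lacking RBBP9 protein for full effect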
# Target sequence (O75884 whole entry, looked up): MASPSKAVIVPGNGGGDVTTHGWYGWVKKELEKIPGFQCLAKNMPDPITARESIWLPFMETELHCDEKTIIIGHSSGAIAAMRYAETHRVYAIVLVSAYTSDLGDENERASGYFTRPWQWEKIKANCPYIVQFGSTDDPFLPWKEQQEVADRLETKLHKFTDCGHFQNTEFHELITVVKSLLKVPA
#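 Measured by: FP readout at 525/598 nm; material: recombinant human RBBP9; also added: Serine-hydrolase probe FP-Rh, 375 nM pre-mixing; medium: Tris buffer pH 8.0, NaCl, Pluronic; replication: one well per compound; doses: one concentration, 7.94 µM nominal, 0.794% DMSO; timing: preincubation 30 min plus labeling 45 min at 25 °C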
# EP2 modulator: modulators of human EP2 prostaglandin E2 receptor. EP2-expressing cells, cAMP HTRF FRET, PGE2 co-stimulation. AID 940. P43116. actives 0.83% (n = 260,000). induction, % at 25 µM;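 active = compounds whose cAMP rise, as percent of the full-agonist control response, exceeds 60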;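 also: rat C6 glioma line stably carrying human EP2 under a CMV promoter; the protocol text gives 20 µM as final concentration; 100% = response of wells given 1 µM PGE2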
# Target sequence (P43116 whole entry, looked up): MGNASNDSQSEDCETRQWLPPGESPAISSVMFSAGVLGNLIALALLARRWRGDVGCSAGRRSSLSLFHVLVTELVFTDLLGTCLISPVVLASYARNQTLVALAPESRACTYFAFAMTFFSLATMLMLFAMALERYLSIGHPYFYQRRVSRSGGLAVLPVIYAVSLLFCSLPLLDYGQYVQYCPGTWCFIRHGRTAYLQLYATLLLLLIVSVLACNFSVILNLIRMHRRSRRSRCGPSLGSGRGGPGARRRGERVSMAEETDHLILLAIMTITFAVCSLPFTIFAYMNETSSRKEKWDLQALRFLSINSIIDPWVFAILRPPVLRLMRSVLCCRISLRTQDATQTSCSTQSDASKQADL
# ABCB1 inh: inhibitors of human ABCB1 transporter, ABCG2 counter-screen | P08183 | CCRF-Adr cells, JC-1 efflux, flow cytometry | inhibition, % at 6.6 µM | actives 0.067% (n = 190,000) | AID 1326; in the data active = inhibition above about 40%;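 also: 0% = vehicle and 100% = reference inhibitor; higher value means more JC-1 retained so stronger ABCB1 efflux block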
# EP2 antag: inhibitors of human EP2 prostaglandin E2 receptor; actives 0.52% (n = 260,000); C6 glioma cells expressing human EP2, cAMP TR-FRET; cells stimulated with saturating PGE2; P43116; inhibition, % at 25 µM;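 active = percent inhibition above 40 after rounding to a whole number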;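 also: rat C6 glioma host cells with rolipram phosphodiesterase inhibitor present; the protocol text gives 20 µM as final concentration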
# * = called active by the depositor; x = no result shown; ! = not confirmed by another sample.
SMILES,ABCG2 inh,RBBP9 inhibitor,EP2 modulator,ABCB1 inh,EP2 antag
CO/N=C\C(=N\Nc1ccc(OC)cc1)C(=O)c1ccccc1,9,-8,62*,1,11
COCCOC(=O)C1=C(C)NC2=C(C(=O)CC(c3ccc(OC)c(OC)c3)C2)C1c1ccc(O)cc1 (configuration not stated),x,x,5,x,12
O=C(O)/C=C/c1cn(-c2ccccc2)nc1-c1cc2ccccc2oc1=O,x,-1,-4,x,1
CN(C)Cc1ccc(C(C)(C)C)cc1-c1cc(C(C)(C)C)ccc1CN(C)C,x,x,9,x,51*
N#CC(C#N)=C1C=CC=CN1/C(=C\c1ccccc1)C(=O)c1cccs1,16,-1,2,-1,49*
Nc1ccc(N(S(=O)(=O)c2ccccc2)S(=O)(=O)c2ccccc2)c(Cl)c1,x,x,-15,x,44*
O=[N+]([O-])c1ncccc1Oc1nc(-c2cccnc2)nc2ccccc12,34,-7,-14,3,-4
C#CCOc1ccc(C2NC(=O)NC(C)=C2C(=O)OC)cc1OC (configuration not stated),x,x,6,x,10
Cc1ccc(C(=O)N2CCN(c3nc(C)nc4sc(C)c(C)c34)CC2)cc1,x,x,-1,x,11
CC12CCC(c3nnc(SCC(=O)Nc4cccc(Cl)c4)nc31)C2(C)C (configuration not stated),x,x,-18,x,30
CCN(CC)C(=O)c1c(-c2ccccc2)oc2ccc(OC)cc12,20,4,64*,2,10
COc1ccc(Cl)cc1NC(=O)/C=C/C(=O)O,x,-2,8,x,3
CC(O)CN(Cc1ccc2c(c1)OCO2)Cc1cncn1Cc1ccccc1 (configuration not stated),x,x,-2,x,6
COc1ccc(C2CC(=O)C3=C(C2)NC(C)=C(C(=O)OC2CCCC2)C3c2ccc(C)o2)cc1OC (configuration not stated),x,x,-6,x,40*
Cc1cc2ccccc2n2c(=O)n(CC(=O)NC3CCCCC3)nc12,x,x,-48,x,6
O=c1[nH]c(SCc2cccc(F)c2)nc2c1CCCC2,6,-9,41,0,9
Nc1ccc(N=Nc2c(S(=O)(=O)O)cc3ccccc3c2S(=O)(=O)O)cc1,x,x,18,x,41*
CC(C)Sc1cc(N2CCCC2)nc(-c2ccccc2)n1,5,-6,41,0,11
CC(C)OC(=O)CNc1n[nH]c(=S)[nH]c1=O,-1,-4,-30,0,101*
Clc1ccccc1-c1ncnc2ccc(Br)cc12,1,-12,64*!,0,17
CC(C)(C)OC(=O)N1CCC[C@@H]([C@@H](O)c2ccc(F)cc2)C1,x,x,-55,x,x
CCCCCCCCn1cnc2c(N)c(C)c(C)cc21,4,-2,62*,1,3
Clc1ccc(-c2nc3ccccc3n2OCc2ccccc2)cc1,13,-8,63*,0,2
CCc1c(C)[nH]c2c(C)cccc2c1=S,x,x,58,x,8
COc1ccc(CNC(=O)COc2ccc(S(=O)(=O)N3CCCC3)cc2)cc1,x,x,-5,x,8
SMILES,ABCG2 inh,RBBP9 inhibitor,EP2 modulator,ABCB1 inh,EP2 antag
COc1ccc(C(=O)[C@H](Br)[C@H](Br)C(=O)O)cc1,x,x,-16,x,42*
CC(C)Cn1c(SCC(=O)N2CCc3ccccc3C2)nc2cc(Cl)ccc2c1=O,27,-2,-19,25,3
O=C(c1ccncc1)N1CCN(C(=O)c2ccncc2)CC1,10,-2,4,0,5
ClC(Cl)(c1nnnn1-c1ccccc1)c1nnnn1-c1ccccc1,-3,10,-42,-1,81*
CCN1CCOC(CC(=O)Nc2ccc([N+](=O)[O-])cc2)C1=O (configuration not stated),x,1,16,x,4
CC1=NN(C(=O)COc2cc(C)ccc2C(C)C)C(O)(c2ccccc2)C1 (configuration not stated),x,-3,61*,x,3
CCOc1ccc(C(=O)C[N+]2(C)CCOCC2)cc1,x,x,-8,x,6
C(CCc1nnc2c(n1)CCCC2)Cc1nnc2c(n1)CCCC2,x,x,10,x,45*
Cc1ccc(C)n1-c1ccccc1N1CCCCC1,0,-7,63*,0,5
Cc1ccc(S(=O)(=O)N2CCSC2)cc1C,2,-5,-14,0,109*!
Cc1ccc(C(=O)c2ccc(C)cc2)cc1,7,2,38,2,8
Cc1sc2nc(C)n3c(=O)n(CC(=O)Nc4ccccn4)nc3c2c1C,x,x,-37,x,12
CC(C)C(NC(=O)OC(C)(C)C)C(=O)NC(CCC(=O)OCc1ccccc1)C(N)=O (configuration not stated),2,-12,-21,0,3
COc1ccccc1NC(=O)Nc1nn(C)c2cccc(OC)c12,x,-5,75*,x,12
CCCn1nnc(NC(=O)COc2ccccc2)n1,x,x,-2,x,14
C/C(=N\NC(=O)c1ccc(NS(=O)(=O)c2cccs2)cc1)c1ccc(C(C)(C)C)cc1,-1,-9,-7,0,10
C=CCn1c2cc(C)sc2c2cnn(Cc3ccccc3F)c(=O)c21,x,x,63*,x,x
CN1CCN(CCC(=O)N2c3ccccc3Sc3ccc(Cl)cc32)CC1,0,-1,17,2,9
CCN1CCOC(CC(=O)Nc2cccc(C)c2)C1=O (configuration not stated),x,x,69*,x,5
CC(=O)Nc1ccc(NC(=O)CSc2nc(C3CCCCC3)nc3ccccc23)cc1,x,x,26,x,18
CCCOc1ccccc1C1NC(=O)NC(C)=C1C(=O)OCc1ccccc1 (configuration not stated),2,-1,64*,1,12
CN1CCN(C(=S)NC(=O)/C=C/c2ccc(F)cc2)CC1,x,x,19,x,12
O=C(Cc1cccs1)Nc1ccc2ccccc2c1,x,x,-78,x,7
Cc1ccc2c(SCC(=O)NCC3CCCO3)nc(-c3ccc(F)cc3)nc2c1 (configuration not stated),x,x,20,x,6
COc1ccc(NC(=O)CSc2nnc(-c3ccco3)n2C)c(OC)c1,x,x,5,x,6
CC1=C(C#N)c2nc(N)c(C#N)c(C)c2/C1=C\c1cccc(Cl)c1,x,x,-144,x,50*
O=C(Nc1ccc2c(c1)oc1ccc(S(=O)(=O)N3CCCC3)cc12)C1CC1,110*,-6,-16,-1,9
c1ccc(-c2c(-c3ccccc3)n(Cc3ccco3)c3ncnc(NCCCn4ccnc4)c23)cc1,-1,-4,-21,0,49*
Cc1ccnc(N=Cc2c(O)ccc3oc4c(c23)CCCC4)c1,19,1,62*,3,13

# Screening data from PubChem.
